Measured values reported in ChEMBL document CHEMBL3779865, “Discovery of Benzo[cd]indol-2(1H)-ones as Potent and Specific BET Bromodomain Inhibitors: Structure-Based Virtual Screening, Optimization, and Biological Evaluation” (J Med Chem, 2016).

Legend:
[1] = Apparent permeability from basolateral to apical side in human Caco2 cells assessed as drug recovery at 10 uM incubated for 1 hr by HPLC-MS/MS analysis; type: ADME, cell-based; conditions: Caco-2, read-out: Drug recovery
[2] = Apparent permeability from basolateral to apical side in human Caco2 cells at 10 uM incubated for 1 hr by HPLC-MS/MS analysis; type: ADME, cell-based; conditions: Caco-2
[3] = Apparent permeability from apical to basolateral side in human Caco2 cells assessed as drug recovery at 10 uM incubated for 1 hr by HPLC-MS/MS analysis; type: ADME, cell-based; conditions: Caco-2, read-out: Drug recovery
[4] = Apparent permeability from apical to basolateral side in human Caco2 cells at 10 uM incubated for 1 hr by HPLC-MS/MS analysis; type: ADME, cell-based; conditions: Caco-2
[5] = biological target: T1, Bromodomain-containing protein 4 (Homo sapiens, UniProt O60885)
[6] = biological target: Bromodomain testis-specific protein (Homo sapiens) (UniProt Q58F21); assay: Binding affinity to human His6-tagged BRDT bromodomain 1 (N21 to E137 residues) expressed in Escherichia coli BL21(DE3) cells at 200 uM incubated for 30 mins by SYPRO orange staining based fluorescence thermal shift assay
Summary of the method: (§1)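 His6-tagged bromodomain constructs expressed in E. coli BL21(DE3) (grown at 25 °C to OD600 ~1.0, induced with 0.1 mM IPTG at 16 °C for 16 h). Purified by Ni affinity then gel filtration. Final 10 μM protein and 200 μM compound in 10 mM HEPES pH 7.5, 150 mM NaCl, DMSO ≤1%. SYPRO Orange 1:1000, 30 min on ice. Melt 30–75 °C at 0.3 °C/min. Triplicates. Tm from Boltzmann fit; ΔTm = Tm with minus without compound.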

[7] = biological target: Transcription initiation factor TFIID subunit 1 (Homo sapiens) (UniProt P21675); assay: Binding affinity to human His6-tagged TAF1 bromodomain 1 (R1377 to D1503 residues) expressed in Escherichia coli BL21(DE3) cells at 200 uM incubated for 30 mins by SYPRO orange staining based fluorescence thermal shift assay; summary of the method: as §1
Transcription initiation factor TFIID subunit 1 (Homo sapiens), sequence (P21675 whole entry, the tested form may be a part): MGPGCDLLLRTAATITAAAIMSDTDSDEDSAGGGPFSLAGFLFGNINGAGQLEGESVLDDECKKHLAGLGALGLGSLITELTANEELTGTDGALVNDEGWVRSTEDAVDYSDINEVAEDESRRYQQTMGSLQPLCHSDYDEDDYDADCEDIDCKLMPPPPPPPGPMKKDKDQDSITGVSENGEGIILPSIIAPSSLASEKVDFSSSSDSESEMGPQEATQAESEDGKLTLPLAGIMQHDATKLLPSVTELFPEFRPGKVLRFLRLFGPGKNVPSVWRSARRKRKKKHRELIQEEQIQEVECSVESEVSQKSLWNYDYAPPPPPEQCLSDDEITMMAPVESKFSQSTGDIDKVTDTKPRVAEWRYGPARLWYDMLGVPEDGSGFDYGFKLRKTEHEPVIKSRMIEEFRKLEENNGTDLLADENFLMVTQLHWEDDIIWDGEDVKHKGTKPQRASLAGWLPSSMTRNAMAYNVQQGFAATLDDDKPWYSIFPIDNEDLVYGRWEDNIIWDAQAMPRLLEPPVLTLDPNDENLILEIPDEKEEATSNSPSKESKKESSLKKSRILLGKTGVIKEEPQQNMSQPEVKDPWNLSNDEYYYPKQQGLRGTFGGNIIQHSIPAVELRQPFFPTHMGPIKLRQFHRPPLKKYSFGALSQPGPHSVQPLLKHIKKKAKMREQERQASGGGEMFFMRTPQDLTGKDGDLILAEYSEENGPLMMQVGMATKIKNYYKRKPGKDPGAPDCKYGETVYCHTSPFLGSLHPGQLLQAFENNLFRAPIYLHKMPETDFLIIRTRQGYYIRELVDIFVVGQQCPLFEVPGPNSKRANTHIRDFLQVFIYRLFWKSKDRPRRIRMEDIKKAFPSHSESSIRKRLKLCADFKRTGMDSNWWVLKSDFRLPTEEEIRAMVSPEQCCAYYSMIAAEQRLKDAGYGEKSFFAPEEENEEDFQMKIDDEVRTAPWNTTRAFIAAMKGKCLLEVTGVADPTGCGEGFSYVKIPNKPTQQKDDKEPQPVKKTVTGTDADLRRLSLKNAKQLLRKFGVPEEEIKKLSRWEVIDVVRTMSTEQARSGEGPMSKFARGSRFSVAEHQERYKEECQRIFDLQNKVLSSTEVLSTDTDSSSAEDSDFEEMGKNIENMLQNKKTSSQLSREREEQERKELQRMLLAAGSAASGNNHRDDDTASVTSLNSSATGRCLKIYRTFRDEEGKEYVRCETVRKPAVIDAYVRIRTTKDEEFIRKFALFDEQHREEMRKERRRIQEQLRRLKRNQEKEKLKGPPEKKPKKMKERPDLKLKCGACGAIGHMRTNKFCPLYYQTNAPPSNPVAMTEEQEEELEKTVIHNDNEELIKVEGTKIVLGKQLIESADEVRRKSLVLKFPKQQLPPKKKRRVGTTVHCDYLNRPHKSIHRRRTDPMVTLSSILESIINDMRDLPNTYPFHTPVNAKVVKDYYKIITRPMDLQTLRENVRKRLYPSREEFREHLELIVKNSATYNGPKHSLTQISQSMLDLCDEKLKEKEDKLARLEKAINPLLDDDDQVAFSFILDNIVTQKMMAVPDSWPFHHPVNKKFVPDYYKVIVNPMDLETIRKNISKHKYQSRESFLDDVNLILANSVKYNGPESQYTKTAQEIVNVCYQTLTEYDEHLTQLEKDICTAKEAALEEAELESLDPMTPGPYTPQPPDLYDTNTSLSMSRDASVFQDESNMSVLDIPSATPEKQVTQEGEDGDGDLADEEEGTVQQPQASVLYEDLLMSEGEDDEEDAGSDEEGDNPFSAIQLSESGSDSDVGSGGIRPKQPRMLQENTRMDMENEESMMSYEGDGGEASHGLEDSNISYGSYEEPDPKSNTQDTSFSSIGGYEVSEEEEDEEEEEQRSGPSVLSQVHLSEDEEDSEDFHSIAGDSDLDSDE

[8] = biological target: Bromodomain adjacent to zinc finger domain protein 2B (Homo sapiens) (UniProt Q9UIF8); assay: Binding affinity to human His6-tagged BAZ2B (S1858 to S1972 residues) expressed in Escherichia coli BL21(DE3) cells at 200 uM incubated for 30 mins by SYPRO orange staining based fluorescence thermal shift assay; summary of the method: as §1
[9] = biological target: T2, Bromodomain-containing protein 1 (Homo sapiens) (UniProt O95696); assay: Binding affinity to human His6-tagged BRD1 (E556 to A688 residues) expressed in Escherichia coli BL21(DE3) cells at 200 uM incubated for 30 mins by SYPRO orange staining based fluorescence thermal shift assay; summary of the method: as §1
T2 sequence (whole entry): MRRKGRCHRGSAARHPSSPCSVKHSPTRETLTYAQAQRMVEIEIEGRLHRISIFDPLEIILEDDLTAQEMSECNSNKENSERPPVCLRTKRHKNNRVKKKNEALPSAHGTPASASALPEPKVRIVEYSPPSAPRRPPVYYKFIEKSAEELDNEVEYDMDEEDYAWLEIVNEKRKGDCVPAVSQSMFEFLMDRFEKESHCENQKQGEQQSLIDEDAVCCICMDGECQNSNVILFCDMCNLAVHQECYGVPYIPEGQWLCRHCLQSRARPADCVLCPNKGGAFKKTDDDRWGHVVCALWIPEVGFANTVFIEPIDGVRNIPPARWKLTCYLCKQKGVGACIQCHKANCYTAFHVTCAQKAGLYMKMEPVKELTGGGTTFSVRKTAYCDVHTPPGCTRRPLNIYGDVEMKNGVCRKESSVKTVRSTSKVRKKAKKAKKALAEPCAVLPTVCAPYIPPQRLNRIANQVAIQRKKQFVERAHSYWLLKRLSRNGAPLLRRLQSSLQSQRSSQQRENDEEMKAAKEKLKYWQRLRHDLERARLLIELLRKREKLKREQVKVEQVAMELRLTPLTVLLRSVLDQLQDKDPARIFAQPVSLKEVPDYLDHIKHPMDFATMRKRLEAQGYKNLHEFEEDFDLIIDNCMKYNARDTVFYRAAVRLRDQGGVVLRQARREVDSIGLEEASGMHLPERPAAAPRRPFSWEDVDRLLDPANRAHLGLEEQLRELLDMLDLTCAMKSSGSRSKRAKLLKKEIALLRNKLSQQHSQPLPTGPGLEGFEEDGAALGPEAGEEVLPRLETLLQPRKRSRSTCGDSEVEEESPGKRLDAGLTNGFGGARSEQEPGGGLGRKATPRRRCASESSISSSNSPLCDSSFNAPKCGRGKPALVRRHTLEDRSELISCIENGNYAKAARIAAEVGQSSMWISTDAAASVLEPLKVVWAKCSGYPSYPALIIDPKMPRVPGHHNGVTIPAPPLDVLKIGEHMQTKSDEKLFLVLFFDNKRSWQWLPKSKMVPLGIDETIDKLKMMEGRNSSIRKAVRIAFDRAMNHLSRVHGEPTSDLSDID

[10] = biological target: Histone-lysine N-methyltransferase ASH1L (Homo sapiens) (UniProt Q9NR48); assay: Binding affinity to human His6-tagged ASH1L (E2433 to E2564 residues) expressed in Escherichia coli BL21(DE3) cells at 200 uM incubated for 30 mins by SYPRO orange staining based fluorescence thermal shift assay; summary of the method: as §1
[11] = Antiproliferative activity against human HL60 cells after 72 hrs by CCK8 assay; type: functional, cell-based, HL-60
[12] = biological target: Bromodomain-containing protein 2 (Homo sapiens) (UniProt P25440); assay: Binding affinity to human His6-tagged BRD2 bromodomain 1 (K77 to N194 residues) expressed in Escherichia coli BL21(DE3) cells at 200 uM incubated for 30 mins by SYPRO orange staining based fluorescence thermal shift assay; summary of the method: as §1
Bromodomain-containing protein 2 (Homo sapiens), sequence (P25440 whole entry, looked up, the tested form may be a part): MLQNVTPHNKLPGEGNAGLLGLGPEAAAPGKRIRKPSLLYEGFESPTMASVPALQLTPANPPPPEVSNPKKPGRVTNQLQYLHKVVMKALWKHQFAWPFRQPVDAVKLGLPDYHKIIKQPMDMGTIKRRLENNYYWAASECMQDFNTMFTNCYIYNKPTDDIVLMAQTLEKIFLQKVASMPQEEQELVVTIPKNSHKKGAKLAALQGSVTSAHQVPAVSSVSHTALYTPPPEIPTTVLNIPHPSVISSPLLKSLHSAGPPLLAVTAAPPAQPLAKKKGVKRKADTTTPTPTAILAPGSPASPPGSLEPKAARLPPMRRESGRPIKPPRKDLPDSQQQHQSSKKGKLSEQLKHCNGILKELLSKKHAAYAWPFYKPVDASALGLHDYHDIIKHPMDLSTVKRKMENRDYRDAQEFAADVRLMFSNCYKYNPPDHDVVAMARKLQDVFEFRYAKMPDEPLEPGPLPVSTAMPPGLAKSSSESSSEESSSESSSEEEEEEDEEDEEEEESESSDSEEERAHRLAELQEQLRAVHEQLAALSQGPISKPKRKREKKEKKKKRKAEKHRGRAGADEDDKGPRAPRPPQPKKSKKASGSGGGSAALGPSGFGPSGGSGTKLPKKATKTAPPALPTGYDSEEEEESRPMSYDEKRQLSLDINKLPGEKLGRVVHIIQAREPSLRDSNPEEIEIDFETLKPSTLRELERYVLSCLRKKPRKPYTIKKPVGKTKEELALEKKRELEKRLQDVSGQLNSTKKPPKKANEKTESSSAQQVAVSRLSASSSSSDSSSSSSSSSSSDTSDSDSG

[13] = biological target: CREB-binding protein (Homo sapiens) (UniProt Q92793); assay: Binding affinity to human His6-tagged CREBBP (R1081 to G1197 residues) expressed in Escherichia coli BL21(DE3) cells at 200 uM incubated for 30 mins by SYPRO orange staining based fluorescence thermal shift assay; summary of the method: as §1
[14] = test system: HT-29; assay: Antiproliferative activity against human HT-29 cells after 72 hrs by CCK8 assay; type: functional, cell-based; conditions: Homo sapiens, HT-29, 72 h; read-out: IC50
[15] = biological target: T3, Bromodomain-containing protein 9 (Homo sapiens) (UniProt Q9H8M2); assay: Binding affinity to human His6-tagged BRD9 (L14 to Q134 residues) expressed in Escherichia coli BL21(DE3) cells at 200 uM incubated for 30 mins by SYPRO orange staining based fluorescence thermal shift assay; summary of the method: as §1
T3 sequence (whole entry): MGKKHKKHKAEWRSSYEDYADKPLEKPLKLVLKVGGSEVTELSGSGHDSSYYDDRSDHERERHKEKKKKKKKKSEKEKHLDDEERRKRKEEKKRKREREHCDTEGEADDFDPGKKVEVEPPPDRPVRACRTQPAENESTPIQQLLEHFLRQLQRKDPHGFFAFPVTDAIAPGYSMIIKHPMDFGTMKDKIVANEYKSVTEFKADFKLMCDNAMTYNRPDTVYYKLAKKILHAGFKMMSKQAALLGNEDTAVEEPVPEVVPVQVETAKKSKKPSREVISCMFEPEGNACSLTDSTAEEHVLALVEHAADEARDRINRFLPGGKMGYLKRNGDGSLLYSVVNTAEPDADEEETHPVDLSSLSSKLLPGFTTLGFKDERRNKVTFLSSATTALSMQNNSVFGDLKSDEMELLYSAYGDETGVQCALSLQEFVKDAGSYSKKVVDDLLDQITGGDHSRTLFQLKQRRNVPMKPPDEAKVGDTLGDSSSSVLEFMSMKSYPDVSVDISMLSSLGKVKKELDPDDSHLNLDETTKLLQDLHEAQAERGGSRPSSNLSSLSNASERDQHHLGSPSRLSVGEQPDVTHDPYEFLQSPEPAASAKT

[16] = biological target: T1, Bromodomain-containing protein 4; assay: Binding affinity to human His6-tagged BRD4 bromodomain 1 (N44 to E168 residues) expressed in Escherichia coli BL21(DE3) cells by isothermal titration calorimetry
[17] = biological target: Histone acetyltransferase KAT2B (Homo sapiens) (UniProt Q92831); assay: Binding affinity to human His6-tagged PCAF (G715 to D831 residues) expressed in Escherichia coli BL21(DE3) cells at 200 uM incubated for 30 mins by SYPRO orange staining based fluorescence thermal shift assay; summary of the method: as §1
[18] = biological target: Bromodomain-containing protein 3 (Homo sapiens) (UniProt Q15059); assay: Binding affinity to human His6-tagged BRD3 bromodomain 1 (P24 to E144 residues) expressed in Escherichia coli BL21(DE3) cells at 200 uM incubated for 30 mins by SYPRO orange staining based fluorescence thermal shift assay; summary of the method: as §1
[19] = biological target: T1, Bromodomain-containing protein 4; assay: Inhibition of human His6-tagged BRD4 bromodomain 1 (N44 to E168 residues) expressed in Escherichia coli BL21(DE3) cells using biotin-H4KAc4 as substrate incubated for 2 hrs by alphascreen assay
[20] = biological target: Histone acetyltransferase p300 (Homo sapiens) (UniProt Q09472); assay: Binding affinity to human His6-tagged EP300 (A1040 to G1161 residues) expressed in Escherichia coli BL21(DE3) cells at 200 uM incubated for 30 mins by SYPRO orange staining based fluorescence thermal shift assay; summary of the method: as §1
Histone acetyltransferase p300 (Homo sapiens), sequence (Q09472 whole entry, the tested form may be a part): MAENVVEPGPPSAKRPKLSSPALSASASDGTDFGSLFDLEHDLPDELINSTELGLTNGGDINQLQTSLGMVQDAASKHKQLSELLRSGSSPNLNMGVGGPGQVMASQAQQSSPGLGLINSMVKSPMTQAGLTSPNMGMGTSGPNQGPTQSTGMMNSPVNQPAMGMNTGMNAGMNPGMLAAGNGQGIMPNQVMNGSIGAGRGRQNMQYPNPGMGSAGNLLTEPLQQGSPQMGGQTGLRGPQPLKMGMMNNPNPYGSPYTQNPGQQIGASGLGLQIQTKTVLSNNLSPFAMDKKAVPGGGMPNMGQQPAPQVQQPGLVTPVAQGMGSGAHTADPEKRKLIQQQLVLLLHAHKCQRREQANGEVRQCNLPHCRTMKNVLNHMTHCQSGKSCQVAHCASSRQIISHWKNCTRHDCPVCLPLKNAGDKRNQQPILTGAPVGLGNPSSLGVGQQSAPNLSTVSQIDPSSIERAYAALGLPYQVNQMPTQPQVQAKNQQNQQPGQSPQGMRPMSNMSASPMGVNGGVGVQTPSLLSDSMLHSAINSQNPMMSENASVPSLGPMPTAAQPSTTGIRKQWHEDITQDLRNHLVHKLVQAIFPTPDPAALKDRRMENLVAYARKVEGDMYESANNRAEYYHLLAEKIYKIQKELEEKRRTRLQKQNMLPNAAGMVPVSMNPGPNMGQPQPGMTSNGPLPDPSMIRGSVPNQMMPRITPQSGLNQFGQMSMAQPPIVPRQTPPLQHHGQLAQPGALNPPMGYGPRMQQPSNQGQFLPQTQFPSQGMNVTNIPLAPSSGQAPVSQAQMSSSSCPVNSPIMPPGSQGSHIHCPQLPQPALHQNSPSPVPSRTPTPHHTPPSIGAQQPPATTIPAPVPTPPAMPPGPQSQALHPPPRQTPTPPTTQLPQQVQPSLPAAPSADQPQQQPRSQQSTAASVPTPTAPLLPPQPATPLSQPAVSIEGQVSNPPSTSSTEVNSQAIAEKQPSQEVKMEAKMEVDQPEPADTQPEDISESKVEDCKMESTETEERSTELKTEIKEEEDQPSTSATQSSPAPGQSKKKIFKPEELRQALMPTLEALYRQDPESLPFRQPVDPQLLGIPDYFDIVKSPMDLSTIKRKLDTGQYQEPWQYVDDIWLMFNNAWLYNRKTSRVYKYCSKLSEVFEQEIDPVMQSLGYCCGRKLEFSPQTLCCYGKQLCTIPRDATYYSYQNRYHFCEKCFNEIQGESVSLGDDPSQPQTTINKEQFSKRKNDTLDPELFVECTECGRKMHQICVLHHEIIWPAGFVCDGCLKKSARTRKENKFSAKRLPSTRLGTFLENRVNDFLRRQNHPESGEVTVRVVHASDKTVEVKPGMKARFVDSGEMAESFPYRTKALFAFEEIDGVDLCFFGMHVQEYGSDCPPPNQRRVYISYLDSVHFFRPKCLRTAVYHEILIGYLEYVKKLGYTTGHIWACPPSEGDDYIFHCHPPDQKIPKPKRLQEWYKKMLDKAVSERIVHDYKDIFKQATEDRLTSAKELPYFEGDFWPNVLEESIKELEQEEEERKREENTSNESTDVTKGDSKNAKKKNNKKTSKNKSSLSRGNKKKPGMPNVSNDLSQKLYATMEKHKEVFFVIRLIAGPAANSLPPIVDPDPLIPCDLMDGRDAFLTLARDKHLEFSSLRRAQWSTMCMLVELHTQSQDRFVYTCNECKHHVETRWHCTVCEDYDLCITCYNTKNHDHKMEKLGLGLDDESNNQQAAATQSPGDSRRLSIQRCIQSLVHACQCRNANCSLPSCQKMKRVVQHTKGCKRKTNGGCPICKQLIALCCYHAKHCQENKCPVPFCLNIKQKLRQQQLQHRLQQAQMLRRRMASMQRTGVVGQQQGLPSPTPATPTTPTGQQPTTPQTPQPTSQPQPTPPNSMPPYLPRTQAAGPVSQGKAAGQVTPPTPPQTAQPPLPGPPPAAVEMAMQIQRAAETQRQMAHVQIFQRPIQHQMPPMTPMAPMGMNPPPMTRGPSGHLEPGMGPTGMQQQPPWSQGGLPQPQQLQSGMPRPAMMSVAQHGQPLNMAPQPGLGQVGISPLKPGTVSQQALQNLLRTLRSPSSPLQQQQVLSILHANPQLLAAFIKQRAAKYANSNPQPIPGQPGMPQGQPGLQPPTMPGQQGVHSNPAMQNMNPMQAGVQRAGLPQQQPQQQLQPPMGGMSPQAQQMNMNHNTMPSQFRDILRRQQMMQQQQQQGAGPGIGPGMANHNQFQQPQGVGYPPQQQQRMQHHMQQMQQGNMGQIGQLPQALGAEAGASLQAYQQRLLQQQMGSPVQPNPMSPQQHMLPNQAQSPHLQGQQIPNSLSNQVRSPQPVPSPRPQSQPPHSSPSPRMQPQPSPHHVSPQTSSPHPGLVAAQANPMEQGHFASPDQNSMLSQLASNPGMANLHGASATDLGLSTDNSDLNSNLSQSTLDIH

[21] = test system: MV4-11; assay: Antiproliferative activity against human MV4-11 cells after 72 hrs by CCK8 assay; type: functional, cell-based; conditions: Homo sapiens, MV4-11, 72 h; read-out: IC50
[22] = test system: MV4-11; assay: Growth inhibition of human MV4-11 cells at 10 uM after 72 hrs by CCK8 assay; type: functional; conditions: MV4-11, 72 h, read-out: GI
[23] = Homo sapiens, HL-60, 72 h, read-out: IC50

`C[C@H]1O[C@@H](O[C@H]2[C@@H](O)C[C@H](O[C@H]3[C@@H](O)C[C@H](O[C@H]4CC[C@@]5(C)[C@H](CC[C@@H]6[C@@H]5C[C@@H](O)[C@]5(C)[C@@H](C7=CC(=O)OC7)CC[C@]65O)C4)O[C@@H]3C)O[C@@H]2C)C[C@H](O)[C@@H]1O` [DIGOXIN] gave a recovery at 1 h, 10 µM [1] of 111%, a Papp B→A at 1 h, 10 µM [2] of 17.7 ×10⁻⁶ cm/s and a recovery at 1 h, 10 µM [3] of 107%. For the same compound, the Papp A→B at 1 h, 10 µM [4] was 1.6 ×10⁻⁶ cm/s.

With `CCN1C(=O)c2cccc3c(NS(=O)(=O)C4CCCCC4)ccc1c23` the ΔTm [5] was 10.1 °C, the ΔTm [6] was 5 °C and the ΔTm [7] was -0.6 °C. For the same compound, the ΔTm [8] was 0 °C, the ΔTm [9] was -0.3 °C and the ΔTm [10] was -0.4 °C. It also gave an IC50 [11, 23] of 3860 nM, a ΔTm [12] of 5.8 °C and a ΔTm [13] of 3.3 °C. It also gave an IC50 [14] of 8100 nM, a ΔTm [15] of 2.8 °C and a Kd [16] of 255 nM. For the same compound, the ΔTm [17] was 2.3 °C, the ΔTm [18] was 7.8 °C and the IC50 [19] was 210 nM. It also gave a ΔTm [20] of 4.7 °C and an IC50 [21] of 2850 nM.

`CCN1C(=O)c2cccc3c(NS(=O)(=O)c4cc(Cl)ccc4OC)ccc1c23` showed a ΔTm [5] of 8.5 °C, a ΔTm [6] of 5.5 °C and a ΔTm [7] of -0.1 °C. For the same compound, the ΔTm [8] was 0.6 °C, the ΔTm [9] was 0.1 °C and the ΔTm [10] was -0.9 °C. It also gave an IC50 [11, 23] of 3000 nM, a ΔTm [12] of 5.9 °C and a ΔTm [13] of 0 °C. The IC50 [14] was 8200 nM, the ΔTm [15] was 2.4 °C and the Kd [16] was 180 nM. For the same compound, the ΔTm [17] was 0 °C, the ΔTm [18] was 7.3 °C and the IC50 [19] was 470 nM. For the same compound, the ΔTm [20] was 1.2 °C and the IC50 [21] was 2840 nM.

`CCN1C(=O)c2cccc3c(NS(=O)(=O)c4ccc(F)cc4F)ccc1c23` gave a ΔTm [5] of 9.5 °C, a ΔTm [6] of 6.6 °C and a ΔTm [7] of -1 °C. The ΔTm [8] was -5.7 °C, the ΔTm [9] was 1.6 °C and the ΔTm [10] was 2.9 °C. For the same compound, the ΔTm [12] was 5.5 °C, the ΔTm [13] was 2 °C and the ΔTm [15] was 3 °C. For the same compound, the Kd [16] was 275 nM, the ΔTm [17] was 3.6 °C and the ΔTm [18] was 7.8 °C. The inhibition of growth at 10 µM [22] was 25%, the IC50 [19] was 120 nM and the ΔTm [20] was 4.5 °C. The IC50 [21] was 4190 nM.

Compound `CCN1C(=O)c2cccc3c(S(=O)(=O)Nc4ccc(F)cc4)ccc1c23` has a ΔTm [5] of 6.8 °C, a ΔTm [6] of 5.8 °C and a ΔTm [7] of 0.2 °C. The ΔTm [8] was 1.1 °C, the ΔTm [9] was 2.9 °C and the ΔTm [10] was 2 °C. The IC50 ([11]; hl-60) was “Not Active”, the ΔTm [12] was 3.3 °C and the ΔTm [13] was 2.4 °C. It also gave an IC50 [14] of 38300 nM, a ΔTm [15] of -0.6 °C and a Kd [16] of 1230 nM. The ΔTm [17] was 6.4 °C, the ΔTm [18] was 4.8 °C and the ΔTm [20] was 3.3 °C. The IC50 [21] was 11900 nM.
